Sampled rows, rich in hits. Any-hit rate of the full collection: about 3.9%.
core dimer inh = inhibitors of HCV core protein dimerization, primary screen, biochemical, TR-FRET, high-throughput. TR-FRET GST/Flag-core106 dimerization, 1536-well. inhibition, % at 5 µM. actives 0.33% (n = 300,000). AID 1899, 2009;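 active = inhibition above the mean of all tested compounds plus 3 SD, set per screening campaign, cut at about 45% in these data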
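System: GST/Flag-tagged HCV core106 proteins. Incubation: compound-protein-antibody incubation 4 h at 22.5 °C. Technique: HTRF with 340 nm excitation, 617/671 nm emission. Medium: KF-containing HEPES buffer, pH 7.45, DTT, CHAPS, BSA. Read-out: inhibition (%) from 671 over 617 nm ratio. Also added: Eu(K)-anti-GST 90 ng/mL plus XL665-anti-Flag 1 µg/mL.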
NS3 helicase inh = inhibitors of HCV NS3 helicase, primary screen, biochemical, Cy5 molecular beacon fluorescence. actives 0.56% (n = 290,000). AID 1800, 2009. inhibition, % at 10.9 µM. NS3 helicase DNA unwinding;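 active = inhibition above the mean of all tested compounds plus 3 SD, set per campaign, cut at about 35% in these data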;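 note: 0% = DMSO wells and 100% = thioflavine S control wells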
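Assay system: hepatitis C virus NS3 helicase domain fragment enzyme. Also added: annealed dual-labelled DNA beacon duplex, ATP-started. Timing: 1 h reaction at 25 °C, ATP-initiated. Technique: Cy5 fluorescence at 0 and 60 min, beacon hairpin quenching. Evaluation: % inhibition of unwinding. Replication: one well per compound.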
HSP90 refold inh = HSP90 inhibitors, primary screen, cell lysate, luminescence | Heat shock protein HSP 90 (rabbit reticulocyte lysate; luciferase refolding) | Rabbit reticulocyte lysate, luciferase refolding luminescence, 3 h | inhibition, % at 5.6 µM | actives 0.91% (n = 290,000) | AID 1789, 2009;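 active = inhibition above the screen-wide mean plus 3 SD, computed separately per campaign, cut at about 16% in these data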;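 note: 0% = DMSO wells and 100% = 60 µM geldanamycin wells; inhibitors lower the luminescence because luciferase stays unfolded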
HSF1 activator = HSF-1 activators, primary screen, NIH3T3-HGL cells, MG132 stress, luminescence, single point; NIH3T3-HGL HSF-1 luciferase reporter, 8 h; 100% = twice DMSO control signal; activation, % at 9 µM; actives 1.7% (n = 300,000);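 active = mean replicate activation of at least 50% with a set share of replicates each reaching 50%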;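 note: 0% = median of the neutral control wells and 100% = twice that signal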
HSF1 inhib = HSF1 inhibitors in luciferase reporter cells, primary screen, cell-based, NIH3T3, luminescence; actives 0.77% (n = 300,000); activity change, negative = inhibition, % at 7.5 µM (by protocol); AID 2098, 2009; NIH3T3-HGL HSE-luciferase, MG132-induced, luminescence 8 h; active compounds read low;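 active = more than half of replicate wells show activity change below -50%, luminescence cut by over half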;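 note: luciferase reports HSF-1 transcriptional activity via heat shock element; 0% = median of DMSO wells and -100% = zero luminescence signal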
FID counter = compounds displacing fluorescent DNA intercalator, primary screen, artefact control for HCV NS3 helicase inhibitor project, biochemical, FID fluorescence | DNA fluorescent intercalator displacement | inhibition, % at 7.9 µM | actives 0.17% (n = 290,000) | AID 1845, 2009; in the data active = inhibition above about 37%;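 note: 0% = vehicle and 100% = reference compound; higher means more ethidium bromide displaced from hairpin DNA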
Numbers without * were called inactive; nt = not tested or not shown.

SMILES	core dimer inh	NS3 helicase inh	HSP90 refold inh	HSF1 activator	HSF1 inhib	FID counter
O=C1CC(N2CCCCC2)C(=O)N1c1ccccc1 (centres undefined)	2	-3	-2	-62	-53*	2
Cc1ccc(NCC(=O)N/N=C\C(Br)=C\c2ccccc2)cc1	11	2	2	145*	110	-5
Cc1ccc(NC(=O)CC(O)(C(F)(F)F)C(F)(F)F)cc1	-4	-4	-6	-1	-7	-2
Cc1c(C(=S)Nc2ccccc2)cnn1-c1ccccc1	5	-1	-5	62*	21	-12
C/C(=N\Nc1nc(-c2cc(C)ccc2C)cs1)c1cc2c(ccc3ccccc32)oc1=O	61*	18	5	11	3	-17
Nc1c(C(=O)c2ccccc2)oc2ccc(Br)cc12	-7	0	-5	63*	29	-1
COc1cc(SC)ccc1C(=O)NCCOc1ccc(F)cc1	-1	-4	1	68*	45	-24
Cc1ccc(NC2=C(Cl)C(=O)OC2NC(=O)c2ccccc2)cc1 (centres undefined)	-4	-1	-2	5	8	-2
[O-][n+]1ccccc1SC/C=C/c1ccccc1	0	-2	-2	53*	22	7
CCCCOc1ccc(C(=O)Nc2cccc(C)n2)cc1	2	-14	11	57*	31	-13
Cc1oc(-c2cccc(Cl)c2)nc1CN1CCCC(C(=O)NC(C)c2ccc3c(c2)OCCO3)C1 (centres undefined)	3	-35	4	54*	27	13
CCOc1cc(OCC)cc(C(=O)NCCCN2CCOCC2)c1	1	20	2	-1	-4	4
OC(CNCc1ccco1)Cn1c2ccc(Br)cc2c2cc(Br)ccc21 (centres undefined)	-3	-13	-3	61*	23	0
O=C(O)C1Nc2c(Cl)cc(Cl)cc2C2C=CCC12 (centres undefined)	33	9	-3	3	-1	-7
COc1cc(OC)cc(C(=O)N[C@H](C(=O)NCCc2ccc(S(N)(=O)=O)cc2)C(C)C)c1	0	10	0	9	3	-39
COc1cc(CO)cc(-c2cc(CO)cc(OC)c2OC)c1OC	-2	-5	0	-6	1	-4
C/C(CC(=O)Nc1cccc(Cl)c1Cl)=N\NC(=O)C(=O)N1CCCC1	-2	-1	-2	23	12	-18
CCN(CC)S(=O)(=O)c1cccc(NC(=O)/C=C/c2ccc([N+](=O)[O-])cc2)c1	7	-3	-1	70*	14	0
O=C(Cc1ccc(Cl)cc1)N1CCc2ccccc2C1	3	nt	nt	59*	45	nt
CCOC(=O)c1ccc(NC(=O)c2nc(S(=O)(=O)Cc3ccccc3)ncc2Cl)cc1	6	-18	3	-33	-23	-22
CC1(C)Cc2c(C#N)c(NCCO)nc(-c3ccco3)c2CO1	7	10	1	-58	-52*	-21
CCc1ccc(OCC(=O)N/N=C/c2cc([N+](=O)[O-])ccc2N2CCCCCC2)cc1	26	-9	4	-1	8	-5
CCC(C)(C)C1CCC2(CC1)NC(=O)N(CC(=O)N(C)Cc1ccc(OC(F)F)cc1)C2=O (centres undefined)	11	nt	nt	44	15	nt
COc1ccc(NC(=O)c2cc3cc(OC)ccc3oc2=N)cc1	5	0	-2	-60	-53*	2
Cc1c(CC(=O)N[C@@H](CCCNC(N)=O)C(=O)O)c(=O)oc2cc3oc4c(c3cc12)CCCC4	-2	22	15	-1	-3	-37
SMILES	core dimer inh	NS3 helicase inh	HSP90 refold inh	HSF1 activator	HSF1 inhib	FID counter
O=C(CSc1nnc(-c2ccccn2)o1)Nc1ccccc1Cl	3	-9	-3	51*	17	-9
Cc1ccc(CNC(=O)CN(c2ccc(Cl)cc2)S(C)(=O)=O)cc1	7	-3	-3	8	8	-21
Cc1cccc(C(=O)Nc2ccc3ccccc3c2)c1	-3	0	1	66*	38	-4
Cc1cccc[n+]1C1C(c2ccccc2)C(C#N)=C(C(=C=[N-])C#N)NC1(O)C1CC1 (centres undefined)	32	2	4	6	1	1
Cc1ccc(N2C(=O)C3C4C=CC(CNC(=S)Nc5ccc(Cl)cc5)(O4)C3C2=O)cc1 (centres undefined)	2	1	-2	55*	29	-6
O=C(COC(=O)c1ccc(Sc2ccccc2)c([N+](=O)[O-])c1)NC1CCCc2ccccc21 (centres undefined)	12	3	2	-8	-10	-3
CCCc1ccc(NC(=O)C2CCCN(c3cnccn3)C2)cc1 (centres undefined)	-2	-3	1	61*	25	-36
CCc1c(O)nc(SCC(=O)Nc2ccccc2C)[nH]c1=O	-4	-5	-1	-19	-7	0
Cc1ccc(NC(=O)c2cc(N3C(=O)C=CC3=O)ccc2Cl)cc1C	25	20	-2	60*	44	-11
COc1cc(-c2cn(S(=O)(=O)c3cccc4nsnc34)nc2N)cc(OC)c1OC	-4	-10	0	59*	19	-14
Cc1cccc(C(=O)N/N=C2\CS(=O)(=O)N(C)c3ccsc32)c1	-10	1	-4	-11	-3	-3
Nc1c(C(=O)Nc2ccccc2)sc2nc3c(c(-c4ccco4)c12)CCCC3	4	12	2	11	24	-6
CC1Cc2ccccc2N1C(=O)CSc1nnnn1C1CCCC1 (centres undefined)	-1	4	-3	14	1	3
COC(=O)Cc1c(C)c2ccc(OC(=O)c3ccccc3)cc2oc1=O	9	5	1	61*	27	-14
N#CCCn1cc(C(=O)Nc2cccc(C(=O)O)c2)c(-c2ccc(Cl)cc2)n1	-3	-4	-2	3	-6	-16
c1ccc(-c2nc3ccccc3nc2N2CCOCC2)cc1	1	1	3	-26	2	-5
COc1ccc(-c2cc(CS(=O)(=O)c3ccccc3)on2)cc1	3	2	2	64*	19	-8
COc1ccc(S(=O)(=O)N2CCCCCC2)cc1C(=O)N1CCCCC1	3	-1	2	-6	2	-30
CN(CC(=O)Nc1ccc(Cl)c(C(F)(F)F)c1)C(=O)CC1Sc2ccccc2NC1=O (centres undefined)	-12	-14	3	-4	11	-15
Cc1nc2ccc(NC(=O)c3ccc([N+](=O)[O-])cc3)cc2[nH]1	-3	-3	-4	19	7	12
COCCNC(=O)C1CC(=O)N(C2CCCCC2)C1 (centres undefined)	-1	0	0	55*	15	5
